Reference: ChEMBL document CHEMBL1811853, “Design and evaluation of 3-aminopyrazolopyridinone kinase inhibitors inspired by the natural product indirubin” (Bioorg Med Chem, 2011)
Values after ≈ are worked out from the molar mass of the structure shown.

Tests used:
[1] = Aqueous solubility of the compound by HPLC analysis; type: physicochemical; settings: water
How it was run: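 Solubility determined by HPLC measurement of the concentration in saturated aqueous solutions of the compounds.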

[2] = target: MAP kinase-activated protein kinase 2 (Homo sapiens, UniProt P49137); test: Inhibition of MAPKAPK2 at 30 uM by microfluidic mobility shift assay
Sequence of MAP kinase-activated protein kinase 2 (P49137 whole entry, looked up): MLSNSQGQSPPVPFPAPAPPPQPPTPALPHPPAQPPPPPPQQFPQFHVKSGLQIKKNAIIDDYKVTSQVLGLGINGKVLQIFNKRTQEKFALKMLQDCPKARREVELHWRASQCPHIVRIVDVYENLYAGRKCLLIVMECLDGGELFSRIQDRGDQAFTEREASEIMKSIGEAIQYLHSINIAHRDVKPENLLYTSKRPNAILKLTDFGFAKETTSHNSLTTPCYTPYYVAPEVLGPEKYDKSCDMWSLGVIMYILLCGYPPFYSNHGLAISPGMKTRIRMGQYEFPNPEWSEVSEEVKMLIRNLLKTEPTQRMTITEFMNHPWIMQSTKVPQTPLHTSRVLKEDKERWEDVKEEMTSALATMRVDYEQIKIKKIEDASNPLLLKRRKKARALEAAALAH
How it was run: (§1)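 Single-concentration screen, singlicate, 30 uM final (diluted from 1 mM DMSO solutions), fluorescently tagged peptide substrate appropriate to each kinase, ATP at apparent Km for each protein. Phosphorylated and unphosphorylated peptides separated electrophoretically; conversion is the phosphorylated peak area over the sum of both peaks. No-inhibitor and no-ATP controls; H89 reference on each plate.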

[3] = target: T1, Aurora kinase A (Homo sapiens) (UniProt O14965); test: Inhibition of AurA at 30 uM by microfluidic mobility shift assay; how it was run: as §1
T1 sequence (whole entry): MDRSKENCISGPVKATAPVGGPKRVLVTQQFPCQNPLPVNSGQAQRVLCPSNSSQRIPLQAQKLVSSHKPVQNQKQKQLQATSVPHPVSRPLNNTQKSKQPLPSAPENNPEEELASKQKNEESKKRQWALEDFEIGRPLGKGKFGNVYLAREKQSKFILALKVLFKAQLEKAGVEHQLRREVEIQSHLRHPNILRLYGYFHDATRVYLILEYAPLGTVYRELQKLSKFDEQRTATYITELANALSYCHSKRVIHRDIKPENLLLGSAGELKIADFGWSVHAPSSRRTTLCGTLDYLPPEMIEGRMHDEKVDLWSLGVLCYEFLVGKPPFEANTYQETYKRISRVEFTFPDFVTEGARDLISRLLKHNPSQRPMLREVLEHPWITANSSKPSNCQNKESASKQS

[4] = target: Ribosomal protein S6 kinase alpha-1 (Homo sapiens) (UniProt Q15418); test: Inhibition of RSK1 at 30 uM by microfluidic mobility shift assay; how it was run: as §1
[5] = target: T2, MAP kinase-activated protein kinase 5 (Homo sapiens) (UniProt Q8IW41); test: Inhibition of PRAK1 at 30 uM by microfluidic mobility shift assay; how it was run: as §1
T2 sequence (whole entry): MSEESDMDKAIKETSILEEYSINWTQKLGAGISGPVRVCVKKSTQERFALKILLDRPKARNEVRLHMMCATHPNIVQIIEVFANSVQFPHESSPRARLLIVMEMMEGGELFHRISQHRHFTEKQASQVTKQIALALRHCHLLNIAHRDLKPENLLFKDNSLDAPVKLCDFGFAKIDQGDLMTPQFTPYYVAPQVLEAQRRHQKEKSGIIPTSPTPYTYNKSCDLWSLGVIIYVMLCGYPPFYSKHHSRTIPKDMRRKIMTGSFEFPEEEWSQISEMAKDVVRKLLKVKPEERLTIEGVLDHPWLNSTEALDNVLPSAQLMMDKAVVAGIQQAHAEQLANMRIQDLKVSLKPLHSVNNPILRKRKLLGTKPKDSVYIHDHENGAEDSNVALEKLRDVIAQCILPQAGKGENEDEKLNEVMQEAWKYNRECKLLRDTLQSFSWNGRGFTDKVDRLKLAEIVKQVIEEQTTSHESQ

[6] = target: Mitogen-activated protein kinase 3 (Homo sapiens) (UniProt P27361); test: Inhibition of ERK1 at 30 uM by microfluidic mobility shift assay; how it was run: as §1
Sequence of Mitogen-activated protein kinase 3 (Homo sapiens) (P27361 whole entry): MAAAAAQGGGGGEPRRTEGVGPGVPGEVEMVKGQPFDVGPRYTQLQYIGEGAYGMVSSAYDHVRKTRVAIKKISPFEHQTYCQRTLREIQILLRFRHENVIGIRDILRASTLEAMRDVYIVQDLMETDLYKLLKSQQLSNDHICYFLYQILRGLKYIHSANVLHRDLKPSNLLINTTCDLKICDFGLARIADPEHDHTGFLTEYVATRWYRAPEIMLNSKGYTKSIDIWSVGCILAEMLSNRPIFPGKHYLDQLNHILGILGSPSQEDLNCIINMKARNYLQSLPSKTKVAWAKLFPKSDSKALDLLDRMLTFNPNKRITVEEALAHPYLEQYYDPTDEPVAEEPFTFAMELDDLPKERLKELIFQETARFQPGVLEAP

[7] = target: T3, Serine/threonine-protein kinase D2 (Homo sapiens) (UniProt Q9BZL6); test: Inhibition of PKD2 at 30 uM by microfluidic mobility shift assay; how it was run: as §1
T3 sequence (whole entry): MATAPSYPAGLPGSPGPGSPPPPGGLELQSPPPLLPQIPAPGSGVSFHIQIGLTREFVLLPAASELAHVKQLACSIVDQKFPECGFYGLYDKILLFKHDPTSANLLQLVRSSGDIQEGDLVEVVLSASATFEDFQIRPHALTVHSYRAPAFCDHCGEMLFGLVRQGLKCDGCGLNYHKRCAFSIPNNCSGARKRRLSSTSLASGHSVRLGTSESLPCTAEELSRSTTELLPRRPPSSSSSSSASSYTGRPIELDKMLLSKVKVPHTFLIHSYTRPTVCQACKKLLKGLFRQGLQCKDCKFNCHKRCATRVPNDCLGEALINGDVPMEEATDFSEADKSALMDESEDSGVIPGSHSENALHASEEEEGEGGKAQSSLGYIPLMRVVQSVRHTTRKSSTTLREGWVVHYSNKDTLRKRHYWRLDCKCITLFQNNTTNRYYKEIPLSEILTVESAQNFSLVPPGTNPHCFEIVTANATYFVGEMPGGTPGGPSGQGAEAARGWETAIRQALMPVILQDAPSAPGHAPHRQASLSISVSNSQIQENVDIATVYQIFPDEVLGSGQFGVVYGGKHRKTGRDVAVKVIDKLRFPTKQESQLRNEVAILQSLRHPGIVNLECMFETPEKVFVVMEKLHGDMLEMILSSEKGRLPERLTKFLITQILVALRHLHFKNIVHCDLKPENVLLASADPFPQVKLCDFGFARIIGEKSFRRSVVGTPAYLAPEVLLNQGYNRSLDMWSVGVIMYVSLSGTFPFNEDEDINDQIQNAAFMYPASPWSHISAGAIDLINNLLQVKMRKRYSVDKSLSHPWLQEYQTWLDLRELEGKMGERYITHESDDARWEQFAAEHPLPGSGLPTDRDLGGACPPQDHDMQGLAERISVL

[8] = target: T4, Serine/threonine-protein kinase Chk1 (Homo sapiens) (UniProt O14757); test: Inhibition of CHK1 at 30 uM by microfluidic mobility shift assay; how it was run: as §1
T4 sequence (whole entry): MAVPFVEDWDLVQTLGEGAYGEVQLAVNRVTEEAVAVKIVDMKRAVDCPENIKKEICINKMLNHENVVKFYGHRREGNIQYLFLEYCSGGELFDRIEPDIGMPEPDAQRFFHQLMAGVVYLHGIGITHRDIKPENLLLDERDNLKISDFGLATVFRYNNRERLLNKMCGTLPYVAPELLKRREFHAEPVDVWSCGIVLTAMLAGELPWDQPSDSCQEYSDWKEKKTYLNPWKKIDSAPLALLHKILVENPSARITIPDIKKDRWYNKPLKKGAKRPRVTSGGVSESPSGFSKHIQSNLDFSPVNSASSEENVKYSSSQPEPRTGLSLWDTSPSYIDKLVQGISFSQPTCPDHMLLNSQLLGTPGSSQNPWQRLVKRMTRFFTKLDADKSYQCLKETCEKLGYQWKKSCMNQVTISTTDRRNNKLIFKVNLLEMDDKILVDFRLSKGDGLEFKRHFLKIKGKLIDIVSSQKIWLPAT

[9] = target: Tyrosine-protein kinase ABL1 (Homo sapiens, UniProt P00519); test: Inhibition of ABL at 30 uM by microfluidic mobility shift assay; how it was run: as §1
[10] = target: Tyrosine-protein kinase Fyn (Homo sapiens, UniProt P06241); test: Inhibition of FYN at 30 uM by microfluidic mobility shift assay; how it was run: as §1
Sequence of Tyrosine-protein kinase Fyn (P06241 2-537 limits assumed): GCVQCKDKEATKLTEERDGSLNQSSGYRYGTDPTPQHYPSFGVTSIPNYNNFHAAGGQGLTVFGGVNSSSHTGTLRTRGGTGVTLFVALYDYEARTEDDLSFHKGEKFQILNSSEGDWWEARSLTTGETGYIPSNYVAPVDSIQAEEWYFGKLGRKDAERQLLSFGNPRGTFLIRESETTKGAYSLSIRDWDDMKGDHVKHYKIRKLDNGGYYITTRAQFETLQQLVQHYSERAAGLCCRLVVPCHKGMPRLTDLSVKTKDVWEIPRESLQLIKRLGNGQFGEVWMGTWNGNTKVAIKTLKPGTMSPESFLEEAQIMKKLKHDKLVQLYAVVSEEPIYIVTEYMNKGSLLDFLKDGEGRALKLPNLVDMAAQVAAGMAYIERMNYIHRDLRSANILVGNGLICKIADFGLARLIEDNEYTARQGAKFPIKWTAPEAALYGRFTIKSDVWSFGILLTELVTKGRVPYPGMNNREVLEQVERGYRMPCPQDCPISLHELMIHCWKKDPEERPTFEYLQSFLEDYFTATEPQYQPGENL

[11] = target: Tyrosine-protein kinase Lyn (Homo sapiens, UniProt P07948); test: Inhibition of LYN at 30 uM by microfluidic mobility shift assay; how it was run: as §1
Sequence of Tyrosine-protein kinase Lyn (P07948 2-512 limits assumed): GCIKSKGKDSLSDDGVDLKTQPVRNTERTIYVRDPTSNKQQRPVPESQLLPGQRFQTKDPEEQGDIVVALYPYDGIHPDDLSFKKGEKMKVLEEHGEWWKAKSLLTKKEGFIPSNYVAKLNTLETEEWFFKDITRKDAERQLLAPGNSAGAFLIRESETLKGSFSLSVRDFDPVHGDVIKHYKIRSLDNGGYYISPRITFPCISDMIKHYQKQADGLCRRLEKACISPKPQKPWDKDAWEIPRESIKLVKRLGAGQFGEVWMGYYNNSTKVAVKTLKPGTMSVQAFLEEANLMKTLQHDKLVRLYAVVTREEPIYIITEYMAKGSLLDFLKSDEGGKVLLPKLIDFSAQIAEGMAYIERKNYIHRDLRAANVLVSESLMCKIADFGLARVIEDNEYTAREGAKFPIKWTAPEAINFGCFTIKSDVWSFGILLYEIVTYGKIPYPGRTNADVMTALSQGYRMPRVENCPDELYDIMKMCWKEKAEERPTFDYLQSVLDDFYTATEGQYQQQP

[12] = target: Serine/threonine-protein kinase Chk2 (Homo sapiens, UniProt O96017); test: Inhibition of CHK2 at 30 uM by microfluidic mobility shift assay; how it was run: as §1
[13] = target: Tyrosine-protein kinase Lck (Homo sapiens, UniProt P06239); test: Inhibition of LCK at 30 uM by microfluidic mobility shift assay; how it was run: as §1
[14] = target: Proto-oncogene tyrosine-protein kinase Src (Homo sapiens, UniProt P12931); test: Inhibition of SRC at 30 uM by microfluidic mobility shift assay; how it was run: as §1
Sequence of Proto-oncogene tyrosine-protein kinase Src (P12931 2-536 limits assumed): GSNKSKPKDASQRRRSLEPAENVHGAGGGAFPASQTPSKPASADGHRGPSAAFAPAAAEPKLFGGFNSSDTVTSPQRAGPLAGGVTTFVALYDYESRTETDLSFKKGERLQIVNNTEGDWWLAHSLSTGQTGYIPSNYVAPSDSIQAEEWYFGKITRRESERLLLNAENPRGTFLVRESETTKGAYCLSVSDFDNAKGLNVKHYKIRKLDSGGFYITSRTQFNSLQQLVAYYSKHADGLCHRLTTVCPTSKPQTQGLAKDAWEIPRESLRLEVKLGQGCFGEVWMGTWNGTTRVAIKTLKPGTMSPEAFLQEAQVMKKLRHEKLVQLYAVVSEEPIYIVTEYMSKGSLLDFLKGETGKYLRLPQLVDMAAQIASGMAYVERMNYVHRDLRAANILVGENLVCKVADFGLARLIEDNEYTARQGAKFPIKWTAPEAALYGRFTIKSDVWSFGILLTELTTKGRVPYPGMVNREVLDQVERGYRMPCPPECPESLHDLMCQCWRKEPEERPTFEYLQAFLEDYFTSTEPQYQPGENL

[15] = target: Glycogen synthase kinase-3 beta (Homo sapiens) (UniProt P49841); test: Inhibition of GSK3B at 30 uM by microfluidic mobility shift assay; how it was run: as §1
Sequence of Glycogen synthase kinase-3 beta (Homo sapiens) (P49841 whole entry, looked up): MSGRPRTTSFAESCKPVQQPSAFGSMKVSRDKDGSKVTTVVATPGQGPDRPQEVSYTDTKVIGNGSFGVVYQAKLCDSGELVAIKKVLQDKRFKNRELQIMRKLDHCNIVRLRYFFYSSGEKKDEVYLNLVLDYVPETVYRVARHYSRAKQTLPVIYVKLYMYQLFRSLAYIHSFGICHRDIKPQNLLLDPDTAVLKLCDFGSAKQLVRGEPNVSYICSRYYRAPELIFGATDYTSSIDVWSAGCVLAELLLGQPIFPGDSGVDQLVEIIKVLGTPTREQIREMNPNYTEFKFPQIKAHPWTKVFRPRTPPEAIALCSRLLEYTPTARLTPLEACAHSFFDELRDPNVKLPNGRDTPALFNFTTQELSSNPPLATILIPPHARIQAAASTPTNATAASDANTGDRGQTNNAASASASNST

[16] = target: Mitogen-activated protein kinase 1 (Homo sapiens) (UniProt P28482); test: Inhibition of ERK2 at 30 uM by microfluidic mobility shift assay; how it was run: as §1
Sequence of Mitogen-activated protein kinase 1 (Homo sapiens) (P28482 whole entry): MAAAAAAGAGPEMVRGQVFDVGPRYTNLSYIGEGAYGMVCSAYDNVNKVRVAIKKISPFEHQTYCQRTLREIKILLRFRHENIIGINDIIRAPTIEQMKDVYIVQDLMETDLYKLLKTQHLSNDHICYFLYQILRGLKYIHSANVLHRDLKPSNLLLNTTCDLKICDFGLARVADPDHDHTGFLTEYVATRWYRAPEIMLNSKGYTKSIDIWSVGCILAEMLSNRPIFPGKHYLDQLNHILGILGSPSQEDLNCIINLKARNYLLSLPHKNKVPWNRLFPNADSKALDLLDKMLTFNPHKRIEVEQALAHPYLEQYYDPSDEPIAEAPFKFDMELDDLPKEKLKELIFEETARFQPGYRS

[17] = Inhibition of PKA at 30 uM by microfluidic mobility shift assay; how it was run: as §1
[18] = target: RAC-beta serine/threonine-protein kinase (Homo sapiens) (UniProt P31751); test: Inhibition of AKT2 at 30 uM by microfluidic mobility shift assay; how it was run: as §1
Sequence of RAC-beta serine/threonine-protein kinase (Homo sapiens) (P31751 whole entry): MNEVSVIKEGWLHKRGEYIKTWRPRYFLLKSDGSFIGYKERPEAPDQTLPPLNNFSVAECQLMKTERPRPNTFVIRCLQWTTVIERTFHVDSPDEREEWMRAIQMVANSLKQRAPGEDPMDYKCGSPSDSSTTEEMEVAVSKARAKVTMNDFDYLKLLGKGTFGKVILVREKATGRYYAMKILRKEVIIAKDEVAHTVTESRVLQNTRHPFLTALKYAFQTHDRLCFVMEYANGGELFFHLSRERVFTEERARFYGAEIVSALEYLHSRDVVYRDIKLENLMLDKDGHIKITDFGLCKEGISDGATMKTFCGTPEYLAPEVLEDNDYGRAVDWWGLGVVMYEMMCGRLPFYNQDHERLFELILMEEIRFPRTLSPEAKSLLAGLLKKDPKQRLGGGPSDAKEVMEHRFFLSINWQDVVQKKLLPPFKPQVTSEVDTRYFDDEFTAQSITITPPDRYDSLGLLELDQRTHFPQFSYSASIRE

[19] = target: Insulin receptor (Homo sapiens) (UniProt P06213); test: Inhibition of INSR at 30 uM by microfluidic mobility shift assay; how it was run: as §1
[20] = target: Mitogen-activated protein kinase 14 (Homo sapiens, UniProt Q16539); test: Inhibition of p38alpha at 30 uM by microfluidic mobility shift assay; how it was run: as §1
[21] = target: RAC-alpha serine/threonine-protein kinase (Homo sapiens) (UniProt P31749); test: Inhibition of AKT1 at 30 uM by microfluidic mobility shift assay; how it was run: as §1
Sequence of RAC-alpha serine/threonine-protein kinase (Homo sapiens) (P31749 whole entry): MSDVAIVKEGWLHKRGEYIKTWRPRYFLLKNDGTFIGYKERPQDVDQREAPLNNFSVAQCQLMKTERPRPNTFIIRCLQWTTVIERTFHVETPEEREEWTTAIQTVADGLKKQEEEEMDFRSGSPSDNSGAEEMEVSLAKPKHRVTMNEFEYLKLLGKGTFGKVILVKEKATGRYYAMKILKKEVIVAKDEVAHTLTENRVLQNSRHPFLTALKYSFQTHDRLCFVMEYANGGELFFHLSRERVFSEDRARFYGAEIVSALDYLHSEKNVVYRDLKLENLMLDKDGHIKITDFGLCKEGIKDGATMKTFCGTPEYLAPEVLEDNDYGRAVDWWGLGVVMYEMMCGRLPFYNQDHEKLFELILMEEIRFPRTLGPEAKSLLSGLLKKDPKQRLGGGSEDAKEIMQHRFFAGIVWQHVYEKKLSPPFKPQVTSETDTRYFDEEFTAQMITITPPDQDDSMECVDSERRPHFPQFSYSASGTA

[22] = target: Ribosomal protein S6 kinase alpha-5 (Homo sapiens) (UniProt O75582); test: Inhibition of MSK1 at 30 uM by microfluidic mobility shift assay; how it was run: as §1
Sequence of Ribosomal protein S6 kinase alpha-5 (Homo sapiens) (O75582 whole entry, looked up): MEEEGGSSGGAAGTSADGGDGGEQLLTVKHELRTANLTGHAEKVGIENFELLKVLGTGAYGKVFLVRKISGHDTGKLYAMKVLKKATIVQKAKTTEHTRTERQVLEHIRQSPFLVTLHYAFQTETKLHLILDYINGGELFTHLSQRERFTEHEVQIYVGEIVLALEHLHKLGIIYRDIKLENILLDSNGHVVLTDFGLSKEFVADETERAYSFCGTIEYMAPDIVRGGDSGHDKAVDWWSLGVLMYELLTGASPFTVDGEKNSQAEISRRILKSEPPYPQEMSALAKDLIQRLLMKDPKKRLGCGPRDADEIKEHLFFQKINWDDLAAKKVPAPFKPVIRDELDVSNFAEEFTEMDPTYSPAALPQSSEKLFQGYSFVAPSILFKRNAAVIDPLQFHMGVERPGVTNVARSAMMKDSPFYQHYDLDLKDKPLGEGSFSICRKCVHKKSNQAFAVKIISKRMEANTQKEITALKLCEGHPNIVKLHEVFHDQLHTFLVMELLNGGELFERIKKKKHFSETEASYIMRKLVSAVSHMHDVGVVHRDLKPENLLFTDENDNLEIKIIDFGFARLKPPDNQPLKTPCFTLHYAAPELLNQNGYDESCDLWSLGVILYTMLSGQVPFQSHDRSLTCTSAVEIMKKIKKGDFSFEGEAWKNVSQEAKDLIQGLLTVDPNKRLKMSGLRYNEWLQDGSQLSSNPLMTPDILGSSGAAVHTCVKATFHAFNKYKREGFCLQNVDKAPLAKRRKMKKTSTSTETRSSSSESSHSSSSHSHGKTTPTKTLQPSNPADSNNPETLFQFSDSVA

[23] = target: T5, Protein kinase C zeta type (Homo sapiens) (UniProt Q05513); test: Inhibition of PKCz at 30 uM by microfluidic mobility shift assay; how it was run: as §1
T5 sequence (whole entry): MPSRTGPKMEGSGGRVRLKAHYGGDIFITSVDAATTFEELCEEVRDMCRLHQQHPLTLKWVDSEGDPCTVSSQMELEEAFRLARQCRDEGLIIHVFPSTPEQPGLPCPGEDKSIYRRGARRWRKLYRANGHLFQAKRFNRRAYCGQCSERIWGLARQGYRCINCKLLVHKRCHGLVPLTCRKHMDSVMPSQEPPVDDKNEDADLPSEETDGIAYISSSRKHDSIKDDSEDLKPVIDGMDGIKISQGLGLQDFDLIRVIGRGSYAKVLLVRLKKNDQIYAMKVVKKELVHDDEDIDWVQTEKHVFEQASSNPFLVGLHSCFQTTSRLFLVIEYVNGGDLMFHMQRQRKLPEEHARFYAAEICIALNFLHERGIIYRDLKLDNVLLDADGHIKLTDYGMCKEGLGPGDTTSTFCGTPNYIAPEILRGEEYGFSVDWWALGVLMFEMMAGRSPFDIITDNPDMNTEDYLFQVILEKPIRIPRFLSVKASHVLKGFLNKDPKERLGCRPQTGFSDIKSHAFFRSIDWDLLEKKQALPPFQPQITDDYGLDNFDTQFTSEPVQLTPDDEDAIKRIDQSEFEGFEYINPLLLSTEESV

Structure (SMILES) | inhibition [2] | inhibition [3] | inhibition [4] | inhibition [5] | inhibition [6] | inhibition [8] | inhibition [9] | inhibition [10] | inhibition [11] | inhibition [12] | inhibition [13] | inhibition [14] | inhibition [15] | inhibition [16] | inhibition [17] | inhibition [18] | inhibition [19] | inhibition [20] | inhibition [21] | inhibition [22] | further results
Cc1cc2c(c(N)nn2C)c(N2CCN(C)CC2)n1 | – | – | – | – | – | – | – | – | – | – | – | – | – | – | – | – | – | – | – | – | solubility [1]: 1.16 mg/mL (≈ 4.47 mM)
Cc1cc2nc(-c3ccccc3)nc(N)c2c(=O)[nH]1 | 22% | 34% | 14% | 5% | 10% | 3% | 39% | 32% | 23% | 4% | 45% | 40% | 86% | 11% | 50% | 2% | 5% | 7% | 7% | 15% | inhibition [7]: 5%
Cc1cc2c(c(N)nn2C)c(N2CCOCC2)n1 | -2% | 17% | 1% | 5% | 4% | -5% | 15% | 9% | 17% | 3% | 10% | 7% | 8% | -1% | -2% | 12% | 3% | 2% | -8% | 4% | inhibition [7]: -4%
COCCNc1nc(C)cc2nn(-c3ccccc3)c(N)c12 | 3% | 32% | 2% | 2% | 3% | 0% | 4% | -3% | 6% | 4% | 0% | 2% | 10% | -1% | 1% | 2% | 1% | 3% | 3% | 3% | inhibition [7]: -1%

Further lines, with some results ahead:

inhibition [2] | inhibition [3] | inhibition [4] | inhibition [5] | inhibition [6] | inhibition [8] | inhibition [9] | inhibition [10] | inhibition [11] | inhibition [12] | inhibition [13] | inhibition [14] | inhibition [15] | inhibition [16] | inhibition [17] | inhibition [18] | inhibition [19] | inhibition [20] | inhibition [21] | inhibition [22] | Structure (SMILES) | further results
39% | 34% | 22% | 1% | 12% | 12% | 14% | 48% | 40% | 21% | 40% | 58% | 41% | 4% | 75% | 4% | 14% | 3% | 3% | 65% | CC(C)(C)c1cc2[nH]nc(N)c2c(=O)[nH]1 | inhibition [23]: -9%
58% | 67% | 35% | 12% | 15% | 44% | 63% | 69% | 63% | 59% | 58% | 74% | 89% | 15% | 79% | 5% | 21% | 6% | 4% | 63% | Nc1n[nH]c2cc(-c3cccs3)[nH]c(=O)c12 | inhibition [7]: 5%
35% | 5% | 11% | 3% | 4% | 16% | 7% | -3% | -1% | 7% | 4% | 4% | 4% | -2% | 71% | 6% | 1% | 3% | 13% | 62% | Nc1n[nH]c2cc(CC3CCNCC3)[nH]c(=O)c12 | inhibition [7]: -6%
